The values that follow come from ChEMBL document CHEMBL1144782, “Isoindolo[2,1-a]quinoxaline derivatives, novel potent antitumor agents with dual inhibition of tubulin polymerization and topoisomerase I” (2008).

One assay has as its system Jurkat. In words: Cell cycle arrest in human Jurkat cells at mitosis at 0.5 uM after 24 hrs. The format is functional. Put shortly: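 Exponentially growing Jurkat cells were exposed for 24 h, then pelleted at 400g for 5 min. Hypotonic KCl (75 mM, 4 °C) was applied for 20 min, followed by methanol–acetic acid (3:1) fixation and Giemsa staining. 400 cells per treatment were scored microscopically; mitotic index is the fraction with mitotic figures. Three independent experiments, mean ± SEM.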

For the next assay, the system named is A549. In words: Disruption of tubulin network in human A549 cells assessed as disaggregation of microtubules at 1 uM […]. The format is functional, cell-based.
In another assay the target is Tubulin (Sus scrofa) (UniProt P02554+P02550). In words: Inhibition of pig brain tubulin polymerization at 3 uM.
The next assay has as its system MCF7. In words: Cell viability against human MCF7 cells at 10 uM. The format is functional.
A further assay has as its system NCI-H460. In words: Cell viability against human NCI-H460 cells at 10 uM. The format is functional.
The subject of the next assay is SF-268. In words: Cell viability against human SF268 cells at 10 uM. The format is functional.

The source made the active and inactive calls. The calls are words filed in the database; no cut-off is given here.

Tubulin (Sus scrofa), sequence (P02550 whole entry, looked up): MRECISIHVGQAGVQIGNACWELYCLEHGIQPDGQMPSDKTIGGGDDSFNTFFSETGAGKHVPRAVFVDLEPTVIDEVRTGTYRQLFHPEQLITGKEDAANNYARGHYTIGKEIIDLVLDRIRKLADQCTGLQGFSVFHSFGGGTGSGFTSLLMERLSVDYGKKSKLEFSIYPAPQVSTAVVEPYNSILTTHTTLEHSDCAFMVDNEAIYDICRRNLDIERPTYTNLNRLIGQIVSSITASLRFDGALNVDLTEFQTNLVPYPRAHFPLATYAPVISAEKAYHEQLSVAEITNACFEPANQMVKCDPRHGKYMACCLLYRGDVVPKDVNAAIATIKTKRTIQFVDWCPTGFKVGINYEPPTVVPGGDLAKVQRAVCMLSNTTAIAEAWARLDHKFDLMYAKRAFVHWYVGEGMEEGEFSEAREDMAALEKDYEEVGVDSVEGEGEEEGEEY
Tubulin (Sus scrofa), sequence (P02554 whole entry, looked up): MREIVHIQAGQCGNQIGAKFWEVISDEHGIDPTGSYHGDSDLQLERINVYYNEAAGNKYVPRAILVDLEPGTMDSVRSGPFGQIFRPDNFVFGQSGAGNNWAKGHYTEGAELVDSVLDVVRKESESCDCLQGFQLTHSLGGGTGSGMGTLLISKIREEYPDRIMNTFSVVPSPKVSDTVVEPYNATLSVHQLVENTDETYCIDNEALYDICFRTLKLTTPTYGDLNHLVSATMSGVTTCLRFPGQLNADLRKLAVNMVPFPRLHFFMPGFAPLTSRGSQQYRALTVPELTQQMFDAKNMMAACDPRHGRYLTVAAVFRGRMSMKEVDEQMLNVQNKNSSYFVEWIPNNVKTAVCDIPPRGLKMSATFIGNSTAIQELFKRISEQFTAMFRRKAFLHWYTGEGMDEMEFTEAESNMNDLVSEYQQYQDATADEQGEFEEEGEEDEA

With `COc1cc2c(c(OC)c1OC)-c1ccc(OC)c(=O)cc1[C@@H](NC(C)=O)CC2` [COLCHICINE], the Activity in the assay with Jurkat came to 50%.

Turning to `CC[C@]1(O)C[C@@H]2CN(CCc3c([nH]c4ccccc34)[C@@](C(=O)OC)(c3cc4c(cc3OC)N(C)[C@H]3[C@@](O)(C(=O)OC)[C@H](OC(C)=O)[C@]5(CC)C=CCN6CC[C@]43[C@@H]65)C2)C1`, the outcome in the assay with A549 was Active.

On to `CC(=O)O[C@H]1C(=O)[C@@]2(C)[C@H]([C@H](OC(=O)c3ccccc3)[C@]3(O)C[C@H](OC(=O)[C@H](O)[C@@H](NC(=O)c4ccccc4)c4ccccc4)C(C)=C1C3(C)C)[C@]1(OC(C)=O)CO[C@@H]1C[C@@H]2O`, for which, at Tubulin (Sus scrofa), the outcome was Active.

In the case of `N#Cc1c2ccccc2c2cnc3ccccc3n12`, the Activity in the assay with MCF7 is reported as 107%; with NCI-H460, 91%; in the assay on SF-268 it was 94%.

For the molecule `Cc1cc2ncc3c4ccccc4c(C#N)n3c2cc1C`, the Activity in the assay on MCF7 came to 97%; in the assay on NCI-H460, 78%; in the assay on SF-268, 83%.

As for `N#Cc1c2ccccc2c2cnc3cc(Cl)c(Cl)cc3n12`, the Activity with MCF7 was 108%; in the assay with NCI-H460 it was 104%; in the assay with SF-268, 104%.
